Tests used:
[1] = Cytotoxicity, methylene blue staining in Calu-3 cells; assay type: cell-based; conditions: human, Calu-3 cell monolayers
How it was run: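 Calu-3 monolayers (2 × 10^4 cells/well) exposed to test compound at several concentrations for 72 h at 37 °C, 5% CO2, triplicate per concentration. Cells PBS-washed, then fixed and stained 1 h at 37 °C with HBSS + 1.25% glutaraldehyde + 0.6% methylene blue. Rinsed with water; dye eluted 15 min at room temperature (50% ethanol, 49% PBS, 1% acetic acid); A660 read. CC50 fitted from % viability vs log concentration.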

[2] = Cytotoxicity, MTT reduction assay in HepG2 cells; assay type: cell-based; conditions: human, HepG2 cells, CC50 (HepG2)
How it was run: (§1)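 HepG2 cells grown at 37 °C, 5% CO2 in DMEM with streptomycin (40 mg/L) and 10% heat-inactivated FBS. Seeded at 1 × 10^3 cells/well, then exposed to serial dilutions of test compound for 72 h, each concentration in triplicate. MTT added for 4 h; formazan dissolved in isopropanol, read at OD570. Viability expressed as % of vehicle control; CC50 fitted from % viability vs log concentration.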

[3] = tested on: SARS-CoV-2; assay type: cell-based, SARS-CoV-2 B.1 lineage; conditions: correlation between anti-SARS-CoV-2 activity (EC50) and HepG2 cytotoxicity (CC50)
[4] = tested on: HepG2 cell lines; assay: Cytotoxicity, MTT reduction assay in HepG2 cells; assay type: cell-based; conditions: read-out: CC50 (HepG2), 72 h
How it was run: as §1

| Compound | CC50 at 72 h [1] [µM] | CC50 at 72 h [2] [µM] | selectivity index [3] | CC50 [4] [µM] |
| --- | --- | --- | --- | --- |
| Cc1c(-c2ccc(-c3ccccc3F)cc2)nc2ccc(F)cc2c1C(=O)O [brequinar] | 48 ± 2 | 17 ± 4 | – | – |
| CC(C)=CCC1=C(O)C(=O)c2ccccc2C1=O [lapachol] | 67 ± 2 | 71 ± 9 | 47 ± 7 | – |
| C/C(O)=C(\C#N)C(=O)Nc1ccc(C(F)(F)F)cc1 [teriflunomide] | 59 ± 2 | 164 | – | 160 ± 20 |

— paper PMC10938441 (ACS Omega, 2024)
